# Measured values of several laboratories.
# Compare with care: the assays were run in different laboratories.
Compound,tested on,assay,system,conditions,quantity,result
CCN(CC)CCNc1ccc(C)c2sc3ccccc3c(=O)c12,Zaire ebolavirus,"viral replication, inhibitor",HeLa,,IC50,3270 nM
CC1=C(O)C(=O)C=C2C1=CC=C1[C@@]2(C)CC[C@@]2(C)[C@@H]3C[C@](C)(C(=O)OCCCn4cc(C=O)c5ccccc54)CC[C@]3(C)CC[C@]12C,Bel-7402,"cell growth or viability, MTT",,48 h,IC50,770 nM
CCN(CC)Cc1cc(Nc2ccnc3cc(Cl)ccc23)ccc1O,Zaire ebolavirus,"viral replication, inhibitor",Huh-7,24 h,IC50,2130 nM
CC1=C(O)C(=O)C=C2C1=CC=C1[C@@]2(C)CC[C@@]2(C)[C@@H]3C[C@](C)(C(=O)O)CC[C@]3(C)CC[C@]12C,Bel-7402,"cell growth or viability, MTT",,48 h,IC50,790 nM
CCN(CC)CCCC(C)Nc1ccnc2cc(Cl)ccc12 (stereo not drawn),Dengue virus,"viral replication, inhibitor","BHK-21, DENV2","50 µM, 24 h, replicon",inhibition,54.8%
Nc1ncnc2c([C@@H]3N[C@H](CO)[C@@H](O)[C@H]3O)c[nH]c12,Dengue virus,viral replication,"Vero 76, DENV2",3 µM,inhibition,11%
CC(C)(N)CNC(=O)C[C@H]1CC[C@]2(CC1)OO[C@]1(O2)C2CC3CC(C2)CC1C3,Zaire ebolavirus,"viral replication, inhibitor",HeLa,,IC50,4530 nM
c1ccc([C@@H]2C[C@H]2NC2CCNCC2)cc1,MOLM-13,"cell growth or viability, resazurin",,96 h,EC50,0.91 nM
CC[C@H](C)[C@H]1C(=O)N2CCC[C@H]2C(=O)O[C@H](C(C)(C)C)C[C@@H](C)C[C@H](O)[C@H](C)C2=N[C@@H](CCC(=O)N[C@@H](Cc3ccc(OC)cc3)C(=O)N(C)[C@@H](C)C(=O)N1C)CS2,Dengue virus,viral replication,Huh7.5,24 h,IC50,3.3 nM
CCN(CC)Cc1cc(Nc2ccnc3cc(Cl)ccc23)ccc1O,Dengue virus,"viral replication, inhibitor","BHK-21, DENV2","50 µM, 24 h, replicon",inhibition,76.3%
Cc1cccc(-n2ncc(Cl)c(Cl)c2=O)c1,NCI-H23,"cell growth or viability, resazurin",,96 h,IC50,210 nM
Nc1ncn([C@@H]2O[C@H](CO)[C@@H](O)[C@H]2O)c(=O)n1,Zaire ebolavirus,"viral replication, inhibitor",Vero C1008,"50 µM, 72 h",inhibition,86%
